# Source: PubChem BioAssay (several laboratories)
# Dynein cargo inh: blocks dynein driven cargo transport along microtubules | 3617.4 mouse cells, GR-EGFP nuclear translocation imaging; test concentration mostly 20 µM; stimulated with dexamethasone, 1 µM; hits give low values | z-score, hits read low | 220,000 compounds, 0.47% hits;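 active = plate z-score of nuclear minus cytoplasmic receptor signal below a set negative limit, without overly bright fluorescence or cell loss, cut at about -3.5 in these data, passing the limit was not always enough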;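 also: z-score of nuclear minus cytoplasmic ring GR-EGFP intensity difference per well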
#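 medium = tetracycline-free induction medium containing charcoal-stripped FBS | probe or stimulus = dexamethasone, 1.0 µM final | timing = 48 h induction, then 1 h compound, then 30 min agonist, 37 °C | detection = automated 10x imaging of fixed Hoechst-stained cells | read-out basis = nuclear versus cytoplasmic GR-EGFP signal, averaged per well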
# CHOP UPR activ: activators of apoptotic arm of unfolded protein response (CHOP); 330,000 compounds, 0.34% hits; CHO-CHOP luciferase reporter, UPR activation, luminescence; percent of tunicamycin response over DMSO baseline; activation, % at 10 µM;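 active = at 10 µM dose, activation of 40% or more, normalized to positive control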;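 also: 100% = tunicamycin at 10 µg/mL and 0% = DMSO alone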
#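 Material: CHO-CHOP cells, stable luciferase reporter of PERK-eIF2a-CHOP signalling; quantity: 500 reporter cells seeded per well; buffer or medium: F12 medium containing 10% fetal bovine serum; compound: one dose, 10 µM in 0.5% DMSO; incubation: 6 h compound treatment, 37 °C; measured by: Steady-Glo luciferase luminescence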
# T cruzi inh: blocks replication of Trypanosoma cruzi | T. cruzi beta-gal in NIH3T3, luminescence, 90 h | inhibition, % (no concentration beside the values) | 300,000 compounds, 1.4% hits;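 active = mean inhibition across valid replicates above about 55%, limit read from the data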;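 also: signal also drops with host cell toxicity which is not excluded here; 0% = plate median of DMSO wells and 100% = zero luminescence signal; higher percent means less beta-gal luminescence so fewer parasites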
#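 System: NIH/3T3 fibroblasts plus reporter T. cruzi. Medium: DMEM plus 2% FBS. Probe or stimulus: 5000 reporter trypomastigotes per well. Compound: single 50 nL compound addition per well in DMSO. Incubation: co-culture of at least 90 h after 3 h attachment. Detection: GalScreen β-gal luminescence, detergent lysis, 60 min. Evaluation: parasite load inhibition, %.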
# UPR XBP1 act: adaptive UPR (XBP1) activation. CHO-XBP1 luciferase reporter, IRE1-XBP1 UPR activation, luminescence; percent of tunicamycin response, DMSO as zero. 330,000 compounds, 0.33% hits. activation, % at 20 µM. AID 463104;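 active = versus positive control, 20 µM dose yields 30% or more activation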;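 also: 100% = tunicamycin at 10 µg/mL and 0% = DMSO only wells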
#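 assay system = CHO-XBP1 luciferase reporter cells | amount = 1000 cells/well | buffer or medium = F12 plus 10% FBS | compound dosing = single point, 20 µM final compound, 1% DMSO | incubation = 16-18 h cell attachment at 37 °C, then 6 h compound exposure | detection = Steady-Glo luminescence read | controls = tunicamycin 10 µg/mL and vehicle-only wells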
# Lmaj promast: inhibitors of Leishmania major promastigote growth; 200,000 compounds, 9% hits; Leishmania major promastigotes, resazurin fluorescence viability; inhibition, % at 10 µM; in the data active = inhibition above about 50%;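 also: promastigotes grown with compound for 44 hours at 28 °C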
# CHOP inhibitor: blocks CHOP induction under ER stress; CHO-K1 CHOP-promoter luciferase, tunicamycin-induced, 15-18 h; inhibition, % at 10 µM; 220,000 compounds, 3.8% hits; AID 2732;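 active = compounds that reduced the stress-induced luciferase reporter signal by more than about 70% of percent inhibition, limit read from the data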;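 also: 0% = tunicamycin plus vehicle and 100% = wells without tunicamycin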
# Active calls of the source: *; x = not tested or not shown. The full list was thinned out, with hits kept by preference.
SMILES,Dynein cargo inh,CHOP UPR activ,T cruzi inh,UPR XBP1 act,Lmaj promast,CHOP inhibitor
O=S(=O)(NCCCNS(=O)(=O)c1c(F)cccc1F)c1ccc2c(c1)OCCO2,x,2,x,0,x,x
CC(=O)c1cccc(NC(=O)c2ccc(-c3ccccc3[N+](=O)[O-])o2)c1,-0.29,7,-16,2,75*,-15
Cc1ccc(C(=O)c2oc3ccccc3c2NC(=O)c2cc(-c3cc(C)ccc3O)n[nH]2)cc1,0.99,10,19,60*,x,71*
COc1cc(C(=O)OCC(=O)NC2CCCCC2)cc2c1OCCO2,x,-2,x,-1,x,x
N=C1C(=O)OCC1c1ccccc1NC(=O)CN1CCOCC1 (stereo unspecified),0.49,0,-8,-1,-7,16
CCCNC(=S)NC1CC2CCC(C1)N2Cc1ccccc1 (stereo unspecified),-0.36,1,-23,-3,66*,18
COC1CCN(C(=O)C2CCC(=O)N(CCc3cccc(F)c3)C2)CC1 (stereo unspecified),x,4,-9,-1,x,x
CCOC(=O)c1cnc2c(Cl)cc(Cl)cc2c1NCCOCCO,-1.1,1,20,-2,96*,35
CCCOc1ccc(N2CC(C(=O)NC3=NCCS3)CC2=O)cc1 (stereo unspecified),1.6,-2,-23,-3,10,20
CCc1cccc(Nc2c([N+](=O)[O-])cc(C(=O)N3CC(=O)Nc4ccccc43)cc2[N+](=O)[O-])c1,-1.6,-1,77*,-4,79*,61
COc1cc(/C=N/NC(=O)CN(CCc2ccccc2)S(=O)(=O)c2ccc(NC(C)=O)cc2)cc(OC)c1OC,0.11,-1,7,3,60*,-20
COc1ccc2[nH]c3c(c2c1)CCN1C(=O)C(CC(=O)NC(C)(C)C)C[C@H](C(=O)N(C(C)C)C(C)C)[C@@]31C (stereo partly specified),x,3,x,1,x,x
COc1ccc(C(=O)Nc2ccnn2C2CCN(C(=O)c3cnsn3)CC2)cc1,x,3,-15,2,x,x
O=C(COC(=O)c1c2c(nc3ccccc13)/C(=C/c1ccco1)CC2)NC1CCCC1,-0.52,x,5,x,89*,-9
O=C(NC1=NCCS1)c1cccc2ccccc12,-0.056,2,-13,1,2,3
COc1cccc(CN(C)C(=O)CSc2nc3ccccc3[nH]2)c1OC,x,3,3,7,x,x
Cc1[nH]c2ccccc2c1C(=O)C(C)OC(=O)c1ccc([N+](=O)[O-])o1 (stereo unspecified),-1.2,2,18,0,99*,-48
CC[C@@]1(C(=O)OC)N[C@H](CN(C)C(=O)c2ccc(F)cc2)[C@@H]2C(=O)N(Cc3ccccc3)C(=O)[C@@H]21,x,-3,x,0,x,x
Cc1ccc(S(=O)(=O)NCc2ccc(C(=O)N3CCN(Cc4ccccc4)CC3)cc2)cc1,0.12,1,15,0,77*,23
Cc1occc1C(=O)NNC(=O)CN1C(=O)NC2(CCCCC2)C1=O,x,1,x,0,x,x
c1coc(CNc2nc3ccccc3n2CCN2CCOCC2)c1,1.5,5,5,-3,4,5
Cc1ccc(NC(=O)CN2c3cccc4cccc(c34)S2(=O)=O)cc1S(=O)(=O)N1CCOCC1,-0.52,1,0,-2,96*,51
O=C(CC1CCCC1)Nc1ccc(Cl)c(S(=O)(=O)N2CCOCC2)c1,x,1,x,0,x,x
CC(C)CC(=O)/C(=C/c1ccc(N(C)C)cc1)n1cncn1,x,0,-12,-1,x,x
O=C(N/N=C/c1cccnc1)c1cc(-c2ccc(Cl)cc2)nc2ccccc12,x,1,14,-1,x,x
SMILES,Dynein cargo inh,CHOP UPR activ,T cruzi inh,UPR XBP1 act,Lmaj promast,CHOP inhibitor
COc1ccc(NC(=O)Nc2cc3oc4ccccc4c3cc2OC)cc1,-0.26,1,48,3,2,43
CCc1ccc(Nc2ncc3c(n2)CC(C)CC3=O)cc1 (stereo unspecified),-0.12,4,-4,2,-7,73*
Cc1ccc(CSCC(=O)Nc2c(C)n(C)n(-c3ccccc3)c2=O)cc1,0.79,0,-4,-6,61*,3
COc1ccc(C(C)=NNC(=O)c2cccc(S(=O)(=O)N3CCCC3)c2)cc1,x,4,x,1,x,x
CCn1c(NCc2ccccc2NS(=O)(=O)c2ccc(C)cc2)nc2ccccc21,-0.21,-1,17,-4,72*,22
c1ccc(CN2CCN(c3nc(NCc4ccco4)c4ccccc4n3)CC2)cc1,-1.4,0,36,0,100*,50
COCCn1c(SCC(=O)NC(=O)NCc2ccccc2)nc2ccccc21,0.21,-1,55*,-1,7,49
Cc1ccc(S(=O)(=O)N2CCCCC2)cc1NC(=O)CSc1ncnc2ccccc12,-0.75,1,-5,-2,21,-6
COc1cccc(/C=N/NC(=O)c2ccccc2)c1OS(=O)(=O)c1ccccc1,0.25,-1,-1,-4,92*,9
CCN(CC)CCCN=Cc1c(O)n(Cc2ccccc2)c(=O)c2ccccc12,0.91,0,46,1,99*,-16
CSc1cccc(NC(=O)C2(S(=O)(=O)c3ccc(C)cc3)CC2)c1,-0.31,1,-6,-1,38,19
Cc1cc2nc3ccc(=[N+](C)C)cc-3sc2cc1N,-2.8,x,69*,x,x,36
COc1ccc(CCNC(=O)CSc2nc(=O)n3cc(C)ccc3n2)cc1OC,x,-2,-2,-5,x,x
COc1ccccc1C(=O)NNC(=S)NC(=O)c1cc(OC)c(OC)c(OC)c1,1.2,0,60*,10,-6,55
O=C(Nc1ccc(F)cc1)c1nc(S(=O)(=O)Cc2ccccc2)ncc1Cl,x,-9,-19,-11,x,x
O=C(c1ccc2c(c1)OCO2)C1CCCN(Cc2ccc3nsnc3c2)C1 (stereo unspecified),0.12,1,31,-2,92*,33
Cc1ccc(C)c(NS(=O)(=O)c2ccc3oc(=O)ccc3c2)c1,x,1,11,-3,x,x
CN(Cc1ccccn1)C(=O)C1CCC(=O)N(CCc2ccc(Cl)cc2)C1 (stereo unspecified),x,0,-15,-4,x,x
Cc1csc(SCC(=O)Nc2ccc3[nH]c(=O)[nH]c3c2)n1,x,1,x,-2,x,x
O=C(NCC(c1cccnc1)N1CCN(c2ccc(F)cc2)CC1)C1CCCCC1 (stereo unspecified),-0.33,-1,36,-5,74*,26
CCOCCCNc1ncnc2c1nc1n2CCCC1,x,2,-13,0,x,x
